According to ChEMBL document CHEMBL1800034, “A synthetic 7,8-dihydroxyflavone derivative promotes neurogenesis and exhibits potent antidepressant effect” (J Med Chem, 2010):
Active and inactive are the calls of the source. The calls are words filed in the database; no cut-off is given here.

Experiments:
[1] = biological target: BDNF/NT-3 growth factors receptor (Rattus norvegicus) (UniProt Q63604); assay: Agonist activity at TrkB in E17 rat primary cortical neurons assessed as AKT phosphorylation at Ser 473 at 500 nM after 15 mins by ELISA; type: functional, cell-based; details: Cerebral cortex neuron
[2] = biological target: BDNF/NT-3 growth factors receptor (Rattus norvegicus) (UniProt Q63604); assay: Agonist activity at TrkB in E17 rat primary cortical neurons assessed as TrkB phosphorylation at 817 at 500 nM after 15 mins by immunoblotting; type: functional, cell-based; details: Cerebral cortex neuron
Procedure, shortened: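 Rat cortical neurons from E17 embryos, 13 DIV, were treated with 500 nM compound for 15 min. Lysates were run on 10% SDS-PAGE and immunoblotted with p-TrkB Y817 antibody at 1:20,000–40,000.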

Mus musculus = assay: Neuroprotective activity in C57BL/6J mouse assessed as inhibition of kainic acid-induced caspase 3 activation in hippocampus region at 5 mg/kg, po administered 2 to 8 hrs prior to kainic acid challenge measured after 2 hrs by immunoblotting; type: functional, organism-based; design: dose 5 mg/kg
Procedure, shortened: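 C57BL/6J mice dosed orally by gavage at 5 mg/kg. Kainic acid 20 mg/kg i.p. given at 0, 2 or 6 h after dosing. Mice killed 2 h after kainic acid; hippocampal lysates immunoblotted with anti-p-TrkB and anti-active caspase-3.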

[3] = biological target: BDNF/NT-3 growth factors receptor (Rattus norvegicus) (UniProt Q63604); assay: Agonist activity at TrkB in E17 rat primary rat cortical neurons assessed as AKT phosphorylation at Ser 473 at 500 nM after 15 mins by ELISA; type: functional
[4] = biological target: BDNF/NT-3 growth factors receptor (Rattus norvegicus) (UniProt Q63604); assay: Agonist activity at TrkB in E17 rat primary cortical neurons by immunoblotting; type: functional, cell-based; details: Cerebral cortex neuron
[5] = biological target: BDNF/NT-3 growth factors receptor (Rattus norvegicus) (UniProt Q63604); assay: […] in E17 rat primary cortical neurons at 500 nM after 15 mins by immunoblotting; details: Cerebral cortex neuron
Procedure, shortened: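 Primary cortical neurons from E17 rat embryos, 13 DIV, exposed to compound at 500 nM for 15 min. Lysates resolved on 10% SDS-PAGE and immunoblotted for phospho-TrkB (p-TrkB Y817 antibody, 1:20,000–40,000) alongside other signalling antibodies.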

[6] = biological target: BDNF/NT-3 growth factors receptor (Rattus norvegicus) (UniProt Q63604); assay: Agonist activity at TrkB in E17 rat primary cortical neurons assessed as AKT phosphorylation at Ser 473 at 500 nM after 15 mins by ELISA relative to control; type: functional, cell-based; details: Cerebral cortex neuron

Chain of BDNF/NT-3 growth factors receptor (Rattus norvegicus) (Q63604 whole entry): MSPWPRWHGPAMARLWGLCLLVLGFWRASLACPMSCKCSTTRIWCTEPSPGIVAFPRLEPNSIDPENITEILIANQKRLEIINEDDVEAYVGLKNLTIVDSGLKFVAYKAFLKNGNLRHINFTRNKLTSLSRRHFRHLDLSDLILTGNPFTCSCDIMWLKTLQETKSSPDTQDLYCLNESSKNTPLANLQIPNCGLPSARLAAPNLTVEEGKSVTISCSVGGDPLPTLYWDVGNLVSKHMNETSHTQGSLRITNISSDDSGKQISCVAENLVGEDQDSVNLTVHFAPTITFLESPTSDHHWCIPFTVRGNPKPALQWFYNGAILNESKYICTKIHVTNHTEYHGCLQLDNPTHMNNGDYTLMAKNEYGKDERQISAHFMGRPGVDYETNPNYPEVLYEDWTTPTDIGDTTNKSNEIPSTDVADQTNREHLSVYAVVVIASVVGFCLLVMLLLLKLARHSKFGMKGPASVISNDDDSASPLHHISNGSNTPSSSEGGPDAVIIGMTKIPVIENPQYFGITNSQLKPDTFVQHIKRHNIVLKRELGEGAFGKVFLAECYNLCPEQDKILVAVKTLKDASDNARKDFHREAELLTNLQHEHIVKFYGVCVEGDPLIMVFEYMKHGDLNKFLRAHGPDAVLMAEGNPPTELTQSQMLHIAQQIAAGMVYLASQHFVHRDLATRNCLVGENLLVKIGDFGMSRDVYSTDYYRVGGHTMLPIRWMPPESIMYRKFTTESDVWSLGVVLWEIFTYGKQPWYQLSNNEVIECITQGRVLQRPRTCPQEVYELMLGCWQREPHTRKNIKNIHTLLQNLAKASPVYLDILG

SMILES | Activity [1] | further results
O=c1cc(-c2cccc(O)c2)oc2cc(O)ccc12 | Active | Activity [2]: Active
O=c1c(O)c(-c2ccccc2O)oc2c(O)c(O)ccc12 | Active | Activity [2]: Active
O=c1cc(-c2ccccc2)oc2c(O)c(O)cc(O)c12 | Active | Activity [2]: Active
O=c1cc(-c2ccccc2)oc2cc(O)cc(O)c12 | inactive | 
O=c1cc(-c2ccccc2)oc2cc(O)c(O)cc12 | Active | 
O=c1cc(-c2ccccc2)oc2cccc(O)c12 | inactive | 
O=c1cc(-c2ccc(O)c(O)c2)oc2cc(O)ccc12 | inactive | 
O=c1cc(-c2cccc(O)c2)oc2ccccc12 | inactive | 
COc1cccc(-c2cc(=O)c3ccccc3o2)c1OC | inactive | 
O=c1cc(-c2ccc(O)cc2)oc2ccccc12 | inactive | 
COc1cccc(-c2cc(=O)c3ccc(O)cc3o2)c1 | inactive | 
O=c1cc(-c2cc(O)cc(O)c2)oc2ccccc12 | inactive | 
O=c1c(O)c(-c2ccccc2)oc2cc(O)ccc12 | Active | Activity [2]: Active
O=c1cc(-c2cccc(O)c2)oc2cc(O)c(O)cc12 | Active | 
O=c1cc(-c2ccccc2O)oc2c(O)c(O)ccc12 | Active | Activity [2]: Active
O=c1c(-c2ccccc2)coc2cc(O)ccc12 | inactive | 
COc1ccc(-c2cc(=O)c3ccc(O)cc3o2)cc1 | inactive | Activity [2]: Active
C=C(C)[C@H]1CN[C@H](C(=O)O)[C@H]1CC(=O)O |  | inhibition (Mus musculus): Active
C[S+](C)[O-] | inactive | 
COc1ccc(-c2c(C)c3ccc(O)cc3oc2=O)cc1 | inactive | 
COc1cccc(-c2cc(=O)c3ccc(OC)cc3o2)c1 | inactive | 
O=c1cc(-c2ccccc2O)oc2ccccc12 | inactive | 
O=c1cc(-c2ccccc2)[nH]c2c(O)c(O)ccc12 |  | Activity [3]: inactive
O=c1cc(-c2ccccc2)oc2cc(O)c(O)c(O)c12 | inactive | 

SMILES | Activity [1] | further results
COc1ccc2c(=O)cc(-c3ccccc3)oc2c1O | Active | Activity [4]: Active; Activity [2]: Active
O=c1c(O)c(-c2ccc(O)c(O)c2)oc2c(O)c(O)cc(O)c12 |  | inhibition [5]: Active
O=c1cc(-c2ccc(O)cc2)oc2c(O)c(O)ccc12 |  | Activity [2]: Active
O=c1cc(-c2ccccc2)oc2ccc(O)cc12 | inactive | 
COc1ccccc1-c1cc2ccc(O)cc2oc1=O | inactive | 
O=c1cc(-c2ccc(O)cc2O)oc2ccccc12 | inactive | 
O=c1c(O)c(-c2ccccc2)oc2ccccc12 | inactive | 
O=c1c(O)c(-c2cccc(O)c2)oc2cc(O)ccc12 | inactive | 
O=c1cc(-c2cccc(O)c2O)oc2ccccc12 | inactive | 
O=c1cc(-c2ccc(O)c(O)c2)oc2ccccc12 | inactive | 
O=c1c(O)c(-c2cccc(O)c2)oc2ccccc12 | inactive | 
O=c1cc(-c2ccc(F)cc2)[nH]c2c(O)c(O)ccc12 |  | Activity [3]: inactive
COc1cccc(-c2oc3ccccc3c(=O)c2OC)c1 | inactive | 
O=c1c(O)c(-c2ccccc2O)oc2ccccc12 | inactive | 
O=c1cc(-c2cccc(O)c2)oc2c1ccc1ccccc12 | inactive | 
O=c1cc(-c2ccccc2)oc2ccc(O)c(O)c12 | inactive | 
COc1cc(-c2oc3cc(O)ccc3c(=O)c2O)cc(OC)c1OC | inactive | 
O=c1cc(-c2cncnc2)oc2c(O)c(O)ccc12 |  | Activity [3]: Active
COc1c(O)ccc2c(=O)c(-c3ccc(Cl)cc3)coc12 | inactive | 
COc1ccc2c(=O)cc(-c3ccccc3)oc2c1OC | inactive | Activity [4]: Active
O=c1cc(-c2ccccc2)oc2cc(O)ccc12 | inactive | 
O=c1cc(-c2ccccc2)oc2ccccc12 | inactive | 
O=c1cc(-c2cccc(O)c2)oc2c(O)c(O)ccc12 |  | fold change (FC) [6]: 2; Activity [2]: Active
